Assays:
[1] = Cytotoxicity against human MT4 cells assessed as reduction in cell viability incubated for 5 days by MTT assay; format: toxicity, cell-based; settings: MT4 cells, time 5 day
Procedure, shortened: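 Uninfected MT-4 cells were exposed to compound, and viability was read by the MTT method. […] Each value was run in at least triplicate and averaged from at least three independent experiments.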

[2] = system: Human immunodeficiency virus 2; assay: Antiviral activity against HIV2 ROD infected in human MT4 cells assessed as reduction in virus induced cytopathic effect measured after 5 days by MTT assay; format: functional, organism-based; settings: Human immunodeficiency virus 2, ROD, MT4, 120 h
Procedure, shortened: (§1)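 MT-4 cells were infected with HIV-1 IIIB or HIV-2 ROD, and cell viability was read by MTT. […] Each value was run in at least triplicate and averaged from at least three independent experiments.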

[3] = system: Human immunodeficiency virus 1; assay: Antiviral activity against HIV1 IIIB infected in human MT4 cells assessed as reduction in virus induced cytopathic effect measured after 5 days by MTT assay; format: functional, organism-based; settings: Human immunodeficiency virus 1, IIIB, MT4, 120 h; procedure, shortened: as §1
[4] = Selectivity index, ratio of CC50 for cytotoxicity against human MT4 cells to EC50 for antiviral activity against HIV2 ROD infected in human MT4 cells; format: toxicity, cell-based; settings: read-out: Ratio CC50/EC50
Procedure, shortened: (§2)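 SI is CC50 divided by EC50. CC50 comes from MTT viability of uninfected MT-4 cells. EC50 comes from MTT-read protection of MT-4 cells infected with HIV-1 IIIB or HIV-2 ROD. Each value was run in at least triplicate.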

[5] = Selectivity index, ratio of CC50 for cytotoxicity against human MT4 cells to EC50 for antiviral activity against HIV1 IIIB infected in human MT4 cells; format: toxicity, cell-based; settings: read-out: Ratio CC50/EC50; procedure, shortened: as §2
[6] = Selectivity ratio of EC50 for antiviral activity against HIV1 IIIB infected in human MT4 cells to EC50 for antiviral activity against HIV2 ROD infected in human MT4 cells; format: toxicity, cell-based
Procedure, shortened: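 Ratio is EC50 against HIV-1 IIIB divided by EC50 against HIV-2 ROD. Both EC50 values come from MTT-read protection of infected MT-4 cells.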

SMILES | CC50 at 120 h [1] | EC50 [2] | EC50 [3] | selectivity ratio [4] | selectivity ratio [5] | Ratio EC50 [6]
O=C(CN1CCN(S(=O)(=O)c2ccc([N+](=O)[O-])cc2)CC1)N[C@@H](Cc1ccccc1)c1nc2ccccc2c(=O)n1-c1ccc(S(=O)(=O)N2CCS(=O)(=O)CC2)cc1 | > 145 µM | 0.73 µM | 12.6 µM | > 198 | > 11.5 | –
COc1ccc(N(C)C(=O)[C@H](Cc2cc(F)cc(F)c2)NC(=O)CN(Cc2ccccc2)C(=O)Cc2ccc3ccccc3c2)cc1 | 176 µM | > 18.9 µM | – | < 1 | < 1 | –
COc1ccc(N(C)C(=O)[C@H](Cc2ccccc2)NC(=O)Cn2ccc(NC(=O)c3ccc([N+](=O)[O-])cc3)cc2=O)cc1 | 31.9 µM | > 31.9 µM | > 31.9 µM | – | – | –
COc1ccc(-n2c(SCCF)nnc2[C@H](Cc2ccccc2)NC(=O)Cc2c(C)[nH]c3ccccc23)cc1 | – | 4.07 µM | 1.24 µM | 6 | 20 | 0.3
COc1ccc(N(C)C(=O)[C@H](Cc2ccccc2)NC(=O)Cn2ccc(NC(=O)c3ccc4ccccc4c3)cc2=O)cc1 | 27.6 µM | > 27.6 µM | > 27.6 µM | – | – | –
COc1ccc(N(C)C(=O)[C@H](Cc2ccccc2)NC(=O)CN2CCN(C(=O)Cc3c[nH]c4ccc(O)cc34)CC2=O)cc1 | > 209 µM | – | – | > 1.12 | > 1.06 | 1.06
COc1ccc(N(C)C(=O)[C@H](Cc2ccccc2)NC(=O)CN2CCN(C(=O)c3ccc(NC(=O)C4CC4)cc3)CC2=O)cc1 | 168 µM | 15 µM | – | 11.2 | < 1 | > 11.15
COc1ccc(N(C)C(=O)[C@H](Cc2ccccc2)NC(=O)CN2CCN(C(=O)c3ccc(NS(C)(=O)=O)cc3)CC2=O)cc1 | > 201 µM | – | – | – | > 1.05 | < 0.96
COc1ccc(N(C)C(=O)[C@H](Cc2ccccc2)NC(=O)Cn2ccc(NC(=O)c3ccc(Br)cc3)cc2=O)cc1 | 23.5 µM | > 23.5 µM | > 23.5 µM | – | – | –
COc1ccc(N(C)C(=O)[C@H](Cc2cc(F)cc(F)c2)NC(=O)CN2CCN(C(=O)Cc3c[nH]c4ccc(Br)cc34)CC2=O)cc1 | 3.15 µM | > 3.15 µM | > 3.15 µM | < 1 | < 1 | –
COc1ccc(N(C)C(=O)[C@H](Cc2ccccc2)NC(=O)CN2CCN(C(=O)c3ccc(NC(C)=O)cc3)CC2=O)cc1 | > 213 µM | – | – | > 1.16 | > 1.05 | 1.1
COc1ccc(N(C)C(=O)[C@H](Cc2cc(F)cc(F)c2)NC(=O)CN2CCN(C(=O)Cc3c[nH]c4ccc(O)cc34)CC2=O)cc1 | 132 µM | 49.6 µM | – | 2.65 | < 1 | –
COc1ccc(N(C)C(=O)[C@H](Cc2cc(F)cc(F)c2)NC(=O)CN2CCN(C(=O)c3ccc(NC(C)=O)cc3)CC2=O)cc1 | 196 µM | – | – | 1.02 | 1.11 | 0.92
COc1ccc(-n2c(SCCN(C)C)nnc2[C@H](Cc2ccccc2)NC(=O)Cc2c(C)[nH]c3ccccc23)cc1 | – | > 22.9 µM | 0.85 µM | – | 27 | < 0.04
COc1ccc(N(C)C(=O)[C@H](Cc2ccccc2)NC(=O)CN2CCN(C(=O)c3ccc(NC(=O)C(F)(F)F)cc3)CC2=O)cc1 | > 195 µM | 15 µM | – | > 13.1 | > 1.24 | 10.54
COc1ccc(N(C)C(=O)[C@H](Cc2cc(F)cc(F)c2)NC(=O)CN(Cc2ccc(F)cc2)C(=O)Cc2cccc3ccccc23)cc1 | > 191 µM | 5.87 µM | – | > 33 | – | > 32.6

SMILES | CC50 at 120 h [1] | EC50 [2] | EC50 [3] | selectivity ratio [4] | selectivity ratio [5] | Ratio EC50 [6]
COc1ccc(N(C)C(=O)[C@H](Cc2ccccc2)NC(=O)Cn2ccc(NC(=O)c3ccc(N)cc3)cc2=O)cc1 | 189 µM | 17.1 µM | – | 11 | – | > 11.04
COc1ccc(-n2c(SCc3ccc(B(O)O)cc3)nnc2[C@H](Cc2ccccc2)NC(=O)Cc2c(C)[nH]c3ccccc23)cc1 | 20.8 µM | > 20.8 µM | 2.71 µM | – | 8 | < 0.13
COc1ccc(N(C)C(=O)[C@H](Cc2ccccc2)NC(=O)Cn2ccc(NC(=O)c3ccc(Cl)cc3)cc2=O)cc1 | 25.5 µM | > 25.5 µM | > 25.5 µM | – | – | –
COc1ccc(N(C)C(=O)[C@H](Cc2cc(F)cc(F)c2)NC(=O)CN(Cc2ccc(F)cc2)C(=O)Cc2ccc3ccccc3c2)cc1 | > 160 µM | – | – | – | – | –
COc1ccc(-n2c(SCCCN3CCOCC3)nnc2[C@H](Cc2ccccc2)NC(=O)Cc2c(C)[nH]c3ccccc23)cc1 | – | 3.73 µM | 0.59 µM | 13 | 83 | 0.16
COc1ccc(-n2c(SCCN3CCOCC3)nnc2[C@H](Cc2ccccc2)NC(=O)Cc2c(C)[nH]c3ccccc23)cc1 | – | 4.98 µM | 0.79 µM | 16 | 103 | 0.16
COc1ccc(N(C)C(=O)[C@H](Cc2cc(F)cc(F)c2)NC(=O)CN(Cc2ccc(F)cc2)C(=O)Cc2c(C)[nH]c3ccccc23)cc1 | 22.6 µM | > 22.6 µM | 2.79 µM | – | 8 | < 0.12
COc1ccc(-n2c(SCc3ccncc3)nnc2[C@H](Cc2ccccc2)NC(=O)Cc2c(C)[nH]c3ccccc23)cc1 | – | 4.27 µM | 2.89 µM | 6 | 9 | 0.68
COc1ccc(N(C)C(=O)[C@H](Cc2cc(F)cc(F)c2)NC(=O)CN2CCN(C(=O)c3ccc(NS(C)(=O)=O)cc3)CC2=O)cc1 | > 190 µM | – | – | > 1.04 | > 1.18 | 0.88
COC(=O)C(C)(C)Sc1nnc([C@H](Cc2ccccc2)NC(=O)Cc2c(C)[nH]c3ccccc23)n1-c1ccc(OC)cc1 | 22.6 µM | > 22.6 µM | 2.88 µM | – | 8 | 0.13
COc1ccc(-n2c(SCc3cccnc3)nnc2[C@H](Cc2ccccc2)NC(=O)Cc2c(C)[nH]c3ccccc23)cc1 | 24 µM | > 7.81 µM | 2.99 µM | – | 8 | < 0.38
COc1ccc(-n2c(SCC#N)nnc2[C@H](Cc2ccccc2)NC(=O)Cc2c(C)[nH]c3ccccc23)cc1 | – | 2.69 µM | 0.59 µM | 36 | 163 | 0.22
COc1ccc(-n2c(SCCC(F)(F)F)nnc2[C@H](Cc2ccccc2)NC(=O)Cc2c(C)[nH]c3ccccc23)cc1 | 30.8 µM | > 30.8 µM | 2.87 µM | – | 11 | < 0.09
COc1ccc(N(C)C(=O)[C@H](Cc2cc(F)cc(F)c2)NC(=O)CN(Cc2ccc(C#N)cc2)C(=O)Cc2ccc3ccccc3c2)cc1 | > 189 µM | – | – | > 1 | – | 1.17
COc1ccc(-n2c(SCCC3CCCCC3)nnc2[C@H](Cc2ccccc2)NC(=O)Cc2c(C)[nH]c3ccccc23)cc1 | > 206 µM | – | – | – | – | –

— ChEMBL document CHEMBL5344428, “Discovery, Crystallographic Studies, and Mechanistic Investigations of Novel Phenylalanine Derivatives Bearing a Quinazolin-4-one Scaffold as Potent HIV Capsid Modulators” (J Med Chem, 2023)
